According to ChEMBL document CHEMBL3585272, “Syntheses and Antibacterial Activity of N-Acylated Ciprofloxacin Derivatives Based on the Trimethyl Lock” (ACS Med Chem Lett, 2015):
In brackets after ≈: the same amount, converted by molar mass.

Experiments:
Micrococcus luteus [1] = assay: Antibacterial activity against Micrococcus luteus ATCC 10240 at 0.1 mM incubated for 24 hrs at 37 degC by agar diffusion assay; assay type: functional; settings: ATCC 10240, 24 h, read-out: DIZ
Method in brief: (§1)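 Agar well diffusion. 50 μL of a 0.1 mM solution in 1:9 DMSO/MeOH was added to 9 mm wells in Standard I nutrient agar or Mueller Hinton II agar. Plates were incubated at 37 °C for 24 h, or 44 h for M. vaccae, then inhibition zones were read. Unclear zones were scored separately.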

Mycolicibacterium vaccae [2] = assay: Antibacterial activity against Mycobacterium vaccae IMET10670 at 0.1 mM incubated for 44 hrs at 37 degC by agar diffusion assay; assay type: functional; settings: IMET10670, 44 h, read-out: DIZ; method in brief: as §1
Acinetobacter baumannii [3] = assay: Antibacterial activity against Acinetobacter baumannii ATCC 17961 at 0.1 mM incubated for 24 hrs at 37 degC by agar diffusion assay; assay type: functional; settings: ATCC 17961, 24 h, read-out: DIZ; method in brief: as §1
Pseudomonas aeruginosa [4] = assay: Antibacterial activity against wild type Pseudomonas aeruginosa K799 at 0.1 mM incubated for 24 hrs at 37 degC by agar diffusion assay; assay type: functional; settings: K799, 24 h, read-out: DIZ; method in brief: as §1
Pseudomonas aeruginosa [5] = assay: Antibacterial activity against Pseudomonas aeruginosa K799/61 at 0.1 mM incubated for 24 hrs at 37 degC by agar diffusion assay; assay type: functional; settings: K799/61, 24 h, read-out: DIZ; method in brief: as §1
Escherichia coli [6] = assay: Antibacterial activity against Escherichia coli X580 at 0.1 mM incubated for 24 hrs at 37 degC by agar diffusion assay; assay type: functional; settings: X580, 24 h, read-out: DIZ; method in brief: as §1
Escherichia coli [7] = assay: Antibacterial activity against Escherichia coli DC0 at 0.1 mM incubated for 24 hrs at 37 degC by agar diffusion assay; assay type: functional; settings: DC0, 24 h, read-out: DIZ; method in brief: as §1
Escherichia coli [8] = assay: Antibacterial activity against Escherichia coli DC2 at 0.1 mM incubated for 24 hrs at 37 degC by agar diffusion assay; assay type: functional; settings: DC2, 24 h, read-out: DIZ; method in brief: as §1
Bacillus subtilis [9] = assay: Antibacterial activity against Bacillus subtilis ATCC 6633 by broth microdilution method; assay type: functional
Method in brief: (§2)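 Broth microdilution in Mueller-Hinton broth No.2 (MHII) following CLSI guidelines. The MIC (μM) was read by visual end point. Each compound was tested in triplicate.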

Staphylococcus aureus [10] = assay: Antibacterial activity against Staphylococcus aureus SG511 by broth microdilution method; assay type: functional; method in brief: as §2
Micrococcus luteus [11] = assay: Antibacterial activity against Micrococcus luteus ATCC 10240 by broth microdilution method; assay type: functional; method in brief: as §2
Mycolicibacterium vaccae [12] = assay: Antibacterial activity against Mycobacterium vaccae IMET10670 by broth microdilution method; assay type: functional; method in brief: as §2
Acinetobacter baumannii [13] = assay: Antibacterial activity against Acinetobacter baumannii ATCC 17961 by broth microdilution method; assay type: functional; method in brief: as §2
Pseudomonas aeruginosa [14] = assay: Antibacterial activity against wild type Pseudomonas aeruginosa K799 by broth microdilution method; assay type: functional; method in brief: as §2
Pseudomonas aeruginosa [15] = assay: Antibacterial activity against Pseudomonas aeruginosa K799/61 by broth microdilution method; assay type: functional; method in brief: as §2
Escherichia coli [16] = assay: Antibacterial activity against Escherichia coli DC0 by broth microdilution method; assay type: functional; method in brief: as §2
Escherichia coli [17] = assay: Antibacterial activity against Escherichia coli DC2 by broth microdilution method; assay type: functional; method in brief: as §2
Bacillus subtilis [18] = assay: Antibacterial activity against Bacillus subtilis ATCC 6633 at 0.1 mM incubated for 24 hrs at 37 degC by agar diffusion assay; assay type: functional; settings: ATCC 6633, 24 h, read-out: DIZ; method in brief: as §1
Staphylococcus aureus [19] = assay: Antibacterial activity against Staphylococcus aureus SG511 at 0.1 mM incubated for 24 hrs at 37 degC by agar diffusion assay; assay type: functional; settings: SG511, 24 h, read-out: DIZ; method in brief: as §1
Acinetobacter baumannii [20] = assay: Antibacterial activity against Acinetobacter baumannii ATCC 17961 assessed as unclear inhibition zone or inhibition zone with many colonies at 0.1 mM incubated for 24 hrs at 37 degC by agar diffusion assay; assay type: functional; settings: ATCC 17961, 24 h, read-out: DIZ; method in brief: as §1
Pseudomonas aeruginosa [21] = assay: Antibacterial activity against wild type Pseudomonas aeruginosa K799 assessed as unclear inhibition zone or inhibition zone with many colonies at 0.1 mM incubated for 24 hrs at 37 degC by agar diffusion assay; assay type: functional; settings: K799, 24 h, read-out: DIZ; method in brief: as §1
Pseudomonas aeruginosa [22] = assay: Antibacterial activity against Pseudomonas aeruginosa K799/61 assessed as unclear inhibition zone or inhibition zone with many colonies at 0.1 mM incubated for 24 hrs at 37 degC by agar diffusion assay; assay type: functional; settings: K799/61, 24 h, read-out: DIZ; method in brief: as §1
Escherichia coli [23] = assay: Antibacterial activity against Escherichia coli X580 assessed as unclear inhibition zone or inhibition zone with many colonies at 0.1 mM incubated for 24 hrs at 37 degC by agar diffusion assay; assay type: functional; settings: X580, 24 h, read-out: DIZ; method in brief: as §1
Escherichia coli [24] = assay: Antibacterial activity against Escherichia coli DC0 assessed as unclear inhibition zone or inhibition zone with many colonies at 0.1 mM incubated for 24 hrs at 37 degC by agar diffusion assay; assay type: functional; settings: DC0, 24 h, read-out: DIZ; method in brief: as §1
[25] = Retention time of the compound in presence of methyl mercaptoacetate in CH3CN/PBS solution at 37 degC incubated for 3 hrs by HPLC method; assay type: physicochemical; settings: buffer
Mycolicibacterium vaccae [26] = assay: Antibacterial activity against Mycobacterium vaccae IMET10670 assessed as unclear inhibition zone or inhibition zone with many colonies at 0.1 mM incubated for 44 hrs at 37 degC by agar diffusion assay; assay type: functional; settings: IMET10670, 44 h, read-out: DIZ; method in brief: as §1

| SMILES | MIC (Bacillus subtilis [9]) [µM] | MIC (Staphylococcus aureus [10]) [µM] | MIC (Micrococcus luteus [11]) [µM] | MIC (Mycolicibacterium vaccae [12]) [µM] | MIC (Acinetobacter baumannii [13]) [µM] | MIC (Pseudomonas aeruginosa [14]) [µM] | MIC (Pseudomonas aeruginosa [15]) [µM] | MIC (Escherichia coli [16]) [µM] | MIC (Escherichia coli [17]) [µM] | zone of inhibition at 100 µM (Micrococcus luteus [1]) [mm] | zone of inhibition at 100 µM (Mycolicibacterium vaccae [2]) [mm] | zone of inhibition at 100 µM (Acinetobacter baumannii [3]) [mm] | zone of inhibition at 100 µM (Pseudomonas aeruginosa [4]) [mm] | zone of inhibition at 100 µM (Pseudomonas aeruginosa [5]) [mm] | zone of inhibition at 100 µM (Escherichia coli [6]) [mm] | zone of inhibition at 100 µM (Escherichia coli [7]) [mm] | zone of inhibition at 100 µM (Escherichia coli [8]) [mm] | zone of inhibition at 100 µM (Bacillus subtilis [18]) [mm] | zone of inhibition at 100 µM (Staphylococcus aureus [19]) [mm] | zone of inhibition at 100 µM (Acinetobacter baumannii [20]) [mm] | further results |
| --- | --- | --- | --- | --- | --- | --- | --- | --- | --- | --- | --- | --- | --- | --- | --- | --- | --- | --- | --- | --- | --- |
| CC1=CC(=O)C(C(C)(C)CC(=O)O)=C(C)C1=O | 50 (≈ 11.8 µg/mL) | > 100 | 50 (≈ 11.8 µg/mL) | 80 (≈ 18.9 µg/mL) | > 100 | > 100 | > 100 | > 100 | > 100 | 0 | 0 | 0 | 0 | 0 | 0 | 0 | 0 | 0 | 0 |  |  |
| COC(=O)CSc1c(C)c(O)c(C)c2c1OC(=O)CC2(C)C |  |  |  |  |  |  |  |  |  |  |  |  |  |  |  |  |  |  |  |  | Retention_time [25]: 9.2 min |
| CC(C)(C)CC(=O)N1CCN(c2cc3c(cc2F)c(=O)c(C(=O)O)cn3C2CC2)CC1 | < 0.05 | 0.4 (≈ 0.172 µg/mL) | 12.5 (≈ 5.37 µg/mL) | 2 (≈ 0.859 µg/mL) | 25 (≈ 10.7 µg/mL) | > 100 | > 100 | > 100 | 100 (≈ 42.9 µg/mL) |  |  |  |  |  |  |  |  |  |  |  |  |

The next lines start with results.

| MIC (Bacillus subtilis [9]) [µM] | MIC (Staphylococcus aureus [10]) [µM] | MIC (Micrococcus luteus [11]) [µM] | MIC (Mycolicibacterium vaccae [12]) [µM] | MIC (Acinetobacter baumannii [13]) [µM] | MIC (Pseudomonas aeruginosa [14]) [µM] | MIC (Pseudomonas aeruginosa [15]) [µM] | MIC (Escherichia coli [16]) [µM] | MIC (Escherichia coli [17]) [µM] | SMILES | zone of inhibition at 100 µM (Micrococcus luteus [1]) [mm] | zone of inhibition at 100 µM (Mycolicibacterium vaccae [2]) [mm] | zone of inhibition at 100 µM (Acinetobacter baumannii [3]) [mm] | zone of inhibition at 100 µM (Pseudomonas aeruginosa [4]) [mm] | zone of inhibition at 100 µM (Pseudomonas aeruginosa [5]) [mm] | zone of inhibition at 100 µM (Escherichia coli [6]) [mm] | zone of inhibition at 100 µM (Escherichia coli [7]) [mm] | zone of inhibition at 100 µM (Escherichia coli [8]) [mm] | zone of inhibition at 100 µM (Bacillus subtilis [18]) [mm] | zone of inhibition at 100 µM (Staphylococcus aureus [19]) [mm] | zone of inhibition at 100 µM (Acinetobacter baumannii [20]) [mm] | further results |
| --- | --- | --- | --- | --- | --- | --- | --- | --- | --- | --- | --- | --- | --- | --- | --- | --- | --- | --- | --- | --- | --- |
| < 0.05 | 0.4 (≈ 0.173 µg/mL) | > 100 | 2 (≈ 0.863 µg/mL) | > 100 | > 100 | > 100 | > 100 | > 100 | CC(C)(C)OC(=O)N1CCN(c2cc3c(cc2F)c(=O)c(C(=O)O)cn3C2CC2)CC1 |  |  |  |  |  |  |  |  |  |  |  |  |
| < 0.05 | 0.1 (≈ 0.0628 µg/mL) | 1.56 (≈ 0.98 µg/mL) | 2 (≈ 1.26 µg/mL) | 0.78 (≈ 0.49 µg/mL) | 5 (≈ 3.14 µg/mL) | 2.5 (≈ 1.57 µg/mL) | 12.5 (≈ 7.86 µg/mL) | 8.33 (≈ 5.24 µg/mL) | CC1=C(Br)C(=O)C(C(C)(C)CC(=O)N2CCN(c3cc4c(cc3F)c(=O)c(C(=O)O)cn4C3CC3)CC2)=C(C)C1=O | 19 | 37 | 18 | 29 | 29 | 33 | 17 | 24 | 35 | 25 | 23 | zone of inhibition at 100 µM (Pseudomonas aeruginosa [21]): 35 mm; zone of inhibition at 100 µM (Pseudomonas aeruginosa [22]): 38 mm; zone of inhibition at 100 µM (Escherichia coli [23]): 40 mm; zone of inhibition at 100 µM (Escherichia coli [24]): 21 mm |
| < 0.05 | < 0.05 | 0.2 (≈ 0.11 µg/mL) | 0.5 (≈ 0.275 µg/mL) | 0.39 (≈ 0.214 µg/mL) | 1.25 (≈ 0.687 µg/mL) | 2.5 (≈ 1.37 µg/mL) | 12.5 (≈ 6.87 µg/mL) | 6.25 (≈ 3.43 µg/mL) | CC1=CC(=O)C(C(C)(C)CC(=O)N2CCN(c3cc4c(cc3F)c(=O)c(C(=O)O)cn4C3CC3)CC2)=C(C)C1=O | 28 | 32 | 26 | 41 | 35 | 32 | 21 | 27 | 39 | 33 | 32 | zone of inhibition at 100 µM (Mycolicibacterium vaccae [26]): 42 mm; zone of inhibition at 100 µM (Pseudomonas aeruginosa [22]): 42 mm; zone of inhibition at 100 µM (Escherichia coli [23]): 40 mm; zone of inhibition at 100 µM (Escherichia coli [24]): 29 mm |
